The target of series [1] is Cannabinoid receptor 2 (Homo sapiens) (UniProt P34972). The series can be described thus: Agonist activity at human CB2 receptor expressed in rat hematopoietic Chem-4 cells assessed as induction of calcium flux at 12.5 uM by fluorescence assay. Format: functional, cell-based. The procedure, abridged:
(§1)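 GPCR profiling panel of cell-based functional assays covering 165 GPCRs; agonist mode tested at 12.5 μM and antagonist mode at 10 μM, in duplicate.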

Series [2] in a line: Induction of apoptosis in endothelin-1 induced neonatal rat ventricular cardiomyocytes at 50 uM measured after 24 hrs by TUNEL assay. In kind it is cell-based. The following applies: cardiac muscle cell. The essentials:
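Neonatal rat cardiomyocytes on 8-well chamber slides treated 24 h at 50 μM; apoptotic cells detected by TUNEL with peroxidase in situ kit.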

The target of series [3] is Glycogen synthase kinase-3 beta (Homo sapiens) (UniProt P49841). Briefly: Inhibition of human GSK3-beta at 30 uM. The procedure, abridged: (§2)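 48-kinase profiling panel; compounds tested at 30 μM in duplicate.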
The target of series [4] is Hydroxycarboxylic acid receptor 2 (Homo sapiens) (UniProt Q8TDS4). The series can be described thus: Antagonist activity at human GPR109A expressed in rat Chem-4 cells assessed as inhibition of calcium flux at 10 uM by fluorescence assay. In kind it is functional, cell-based. The procedure, abridged: as §1
In series [5] the target is Parathyroid hormone 2 receptor (Homo sapiens) (UniProt P49190). Briefly: Agonist activity at human PTH2 receptor expressed in Chem-1 cells assessed as induction of calcium flux at 12.5 uM by fluorescence assay. Format: functional, cell-based. The procedure, abridged: as §1
Series [6] in a line: Induction of necrosis in neonatal rat ventricular cardiomyocytes assessed as release of adenylate kinase at 50 uM measured after 24 hrs by bioluminescence assay. In kind it is cell-based. The note with it: cardiac muscle cell. The procedure, abridged:
(§3)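 Neonatal rat cardiomyocytes treated 24 h at 50 μM; adenylate kinase released into medium measured by ToxiLight bioluminescence on a luminometer; relative to vehicle, mean ± SD, n = 3.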

For series [7], the target named is Homeobox protein Nkx-2.5 (Mus musculus) (UniProt P42582). Briefly: Inhibition of binding of mouse NKX2-5 to [32P]-double stranded oligonucleotide expressed in African green monkey COS-1 cells at 50 uM preincubated for 10 mins followed by [32P]-double stranded oligonucleotide addition measured after 20 mins by EMSA method. In kind it is cell-based. The essentials: (§4)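 Nuclear extracts from COS-1 cells transfected with pMT2-GATA4 or pMT2-NKX2-5 (harvested 48 h) preincubated 10 min with 50 μM compound, then 20 min with 32P-labeled GATA4- or NKX2-5-site probe; native 5% PAGE, phosphorimager quantitation; antibody supershift controls; mean ± SD, n = 3–5.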

The target in series [8] is Transcription factor GATA-4 (Mus musculus) (UniProt Q08369). Briefly: Inhibition of binding of mouse GATA4 to [32P]-double stranded oligonucleotide expressed in African green monkey COS-1 cells at 50 uM preincubated for 10 mins followed by [32P]-double stranded oligonucleotide addition measured after 20 mins by EMSA method. In kind it is cell-based. The essentials:
as §4

Series [9] shares this target. Briefly: Inhibition of mouse GATA4-driven transactivation of luciferase reporter construct containing BNP minimal promoter with tandem GATA-site on -90 bp expressed in African green monkey COS-1 cells after 30 hrs by luminometer. Format: cell-based. The essentials:
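COS-1 cells co-transfected with firefly luciferase driven by BNP minimal or −90 bp BNP promoter, Renilla pRL-TKd238, and pMT2-GATA4 or empty pMT2. Compounds added 6 h post-transfection in 0.1% DMSO, refreshed with medium at 24 h; lysis at 30 h; dual-luciferase, firefly/Renilla normalized to vehicle; triplicate wells.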

Series [10] can be described thus: Induction of necrosis in endothelin-1 induced neonatal rat ventricular cardiomyocytes assessed as release of adenylate kinase at 50 uM measured after 24 hrs by bioluminescence assay. In kind it is cell-based. The following applies: cardiac muscle cell. The procedure, abridged:
as §3

A short description of series [11]: Stability of compound in DMSO assessed as formation of N-[4-(Ethylamino)phenyl]-5-methyl-3-phenylisoxazole-4-carboxamide at 3 to 5 uM at room temperature measured after 6 months by HPLC/MS method. Format: physicochemical. The following applies: 4383 h.
Series [12] addresses T1, GATA4/NKX2-5 (Rattus norvegicus) (UniProt P46152+O35767). Briefly: Inhibition of GATA4/NKX2-5 interaction in neonatal rat ventricular cardiomyocytes assessed as decrease in basal mRNA level of BNP at 10 uM after 24 hrs by real-time PCR analysis. The procedure, abridged: (§5)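 Neonatal rat ventricular myocytes (2–4-day-old Sprague-Dawley or Wistar), preplated, seeded on 6-well plates, moved to complete serum-free medium next day and cultured 24 h. Compounds (10–100 μM) added 1 h before 100 nM endothelin-1 or none; ANP and BNP mRNA quantified by RT-PCR at 24 h, normalized to 18S RNA, relative to vehicle; mean ± SD, n = 3–6.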

The target of series [13] is T1, GATA4/NKX2-5 (Rattus norvegicus). The series can be described thus: Inhibition of GATA4/NKX2-5 interaction in neonatal rat ventricular cardiomyocytes assessed as decrease in basal mRNA level of ANP at 10 uM after 24 hrs by real-time PCR analysis. The procedure, abridged: as §5
Series [14] is filed under the species Homo sapiens. Briefly: Inhibition of human PKA at 30 uM. The essentials: as §2
Series [15] concerns the target Vascular endothelial growth factor receptor 2 (Homo sapiens) (UniProt P35968). Briefly: Inhibition of human VEGFR2 at 30 uM. The procedure, abridged:
as §2

Series [16] concerns the target GATA4/NKX2-5 (Mus musculus, UniProt P42582+Q08369). Briefly: (§6) Inhibition of mouse GATA4/NKX2-5 transcriptional synergy expressed in African green monkey COS-1 cells measured after 30 hrs by dual luciferase reporter gene assay. Format: cell-based. The essentials:
(§7)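 COS-1 cells co-transfected (Fugene 6, DNA:reagent 1:3) with p3xNKE-luc, Renilla pRL-TKd238 control, and pMT2-GATA4, pMT2-NKX2-5, both, or empty pMT2; DNA balanced with pMT2. Compounds added 6 h post-transfection in 0.1% DMSO, medium renewed at 24 h, lysis at 30 h. Dual-luciferase read-out, firefly/Renilla normalized to vehicle; duplicate wells.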

For series [17], the target named is GATA4/NKX2-5 (Mus musculus) (UniProt Q08369+P42582). The description is as §6. In kind it is cell-based. The procedure, abridged:
as §7

Series [18] deals with Rho-associated protein kinase 1 (Homo sapiens) (UniProt Q13464). Briefly: Inhibition of human ROCK1 at 30 uM. The procedure, abridged:
as §2

The nature of series [19]: Induction of aggregation of compound at 3 to 30 uM by nephalometric method.
A short description of series [20]: Drug metabolism in embryoid body differentiation medium assessed as formation of N-[4-(Ethylamino)phenyl]-5-methyl-3-phenylisoxazole-4-carboxamide at 3 to 5 uM measured after 10 days by HPLC/MS method. In kind it is physicochemical. The note with it: 240 h. The essentials: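 Mouse embryonic stem cells exposed 5 and 10 days to 3 or 5 μM, with DMSO and EB differentiation medium blanks. Medium extracted with chloroform; cells pelleted, saline-washed twice, sonicated in chloroform. UPLC-ESI(+)-QTOF/MS, BEH C18, 0.1% formic acid water/acetonitrile gradient 7–80% B over 5 min, 0.6 mL/min, 40 °C.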

In series [21] the target is Parathyroid hormone 2 receptor (Homo sapiens) (UniProt P49190). Briefly: Antagonist activity at human PTH2 receptor expressed in rat Chem-1 cells assessed as inhibition of TIP-39 induced calcium flux at 10 uM by fluorescence assay. Format: functional, cell-based. The essentials:
as §1

Series [22] concerns the target Cannabinoid receptor 2 (Homo sapiens) (UniProt P34972). Briefly: Antagonist activity at human CB2 receptor expressed in rat hematopoietic Chem-4 cells assessed as inhibition of CP55940 induced calcium flux at 10 uM by fluorescence assay. In kind it is functional, cell-based. The essentials: as §1

pIC50: −log10 of the molar value. The source made the active and inactive calls. No cut-off for these calls is given here.

Chain of Transcription factor GATA-4 (Mus musculus) (Q08369 whole entry): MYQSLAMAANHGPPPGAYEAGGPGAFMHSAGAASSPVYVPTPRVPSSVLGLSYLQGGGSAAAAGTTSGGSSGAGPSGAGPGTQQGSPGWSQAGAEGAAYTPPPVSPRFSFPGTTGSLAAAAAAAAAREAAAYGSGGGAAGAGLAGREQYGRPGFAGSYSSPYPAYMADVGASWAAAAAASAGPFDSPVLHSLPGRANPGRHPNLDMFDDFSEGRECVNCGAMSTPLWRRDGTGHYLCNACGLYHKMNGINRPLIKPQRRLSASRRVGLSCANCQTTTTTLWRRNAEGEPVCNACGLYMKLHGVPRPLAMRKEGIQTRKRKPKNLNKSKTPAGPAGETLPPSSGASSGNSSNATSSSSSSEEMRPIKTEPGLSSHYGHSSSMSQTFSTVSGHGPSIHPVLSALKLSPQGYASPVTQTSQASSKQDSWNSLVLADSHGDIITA
Chain of Cannabinoid receptor 2 (Homo sapiens) (P34972 whole entry): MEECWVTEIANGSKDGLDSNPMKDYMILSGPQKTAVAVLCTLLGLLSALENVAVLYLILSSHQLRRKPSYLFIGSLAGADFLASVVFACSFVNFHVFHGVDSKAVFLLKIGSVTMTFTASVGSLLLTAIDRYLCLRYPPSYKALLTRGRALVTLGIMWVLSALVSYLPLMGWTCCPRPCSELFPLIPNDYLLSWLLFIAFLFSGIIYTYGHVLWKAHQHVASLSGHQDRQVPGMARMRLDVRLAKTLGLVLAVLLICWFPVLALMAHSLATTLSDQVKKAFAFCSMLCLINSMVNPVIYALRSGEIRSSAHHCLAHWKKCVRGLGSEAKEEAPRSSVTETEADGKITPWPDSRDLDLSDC
Chain of Parathyroid hormone 2 receptor (Homo sapiens) (P49190 whole entry): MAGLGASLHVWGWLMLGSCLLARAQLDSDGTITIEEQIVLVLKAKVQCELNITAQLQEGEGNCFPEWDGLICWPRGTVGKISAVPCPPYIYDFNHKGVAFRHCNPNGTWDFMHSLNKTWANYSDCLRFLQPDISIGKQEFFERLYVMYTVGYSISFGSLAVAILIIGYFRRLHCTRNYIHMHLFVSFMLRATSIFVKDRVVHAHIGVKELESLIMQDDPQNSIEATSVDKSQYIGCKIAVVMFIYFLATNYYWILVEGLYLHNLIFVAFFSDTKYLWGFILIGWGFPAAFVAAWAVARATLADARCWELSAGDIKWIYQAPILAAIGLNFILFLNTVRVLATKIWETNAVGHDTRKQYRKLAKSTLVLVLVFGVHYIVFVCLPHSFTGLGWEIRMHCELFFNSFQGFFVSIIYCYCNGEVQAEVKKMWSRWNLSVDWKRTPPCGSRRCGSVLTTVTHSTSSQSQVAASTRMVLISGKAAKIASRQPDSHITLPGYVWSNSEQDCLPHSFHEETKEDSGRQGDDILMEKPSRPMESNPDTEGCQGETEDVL
Chain of Rho-associated protein kinase 1 (Homo sapiens) (Q13464 2-1354 limits assumed): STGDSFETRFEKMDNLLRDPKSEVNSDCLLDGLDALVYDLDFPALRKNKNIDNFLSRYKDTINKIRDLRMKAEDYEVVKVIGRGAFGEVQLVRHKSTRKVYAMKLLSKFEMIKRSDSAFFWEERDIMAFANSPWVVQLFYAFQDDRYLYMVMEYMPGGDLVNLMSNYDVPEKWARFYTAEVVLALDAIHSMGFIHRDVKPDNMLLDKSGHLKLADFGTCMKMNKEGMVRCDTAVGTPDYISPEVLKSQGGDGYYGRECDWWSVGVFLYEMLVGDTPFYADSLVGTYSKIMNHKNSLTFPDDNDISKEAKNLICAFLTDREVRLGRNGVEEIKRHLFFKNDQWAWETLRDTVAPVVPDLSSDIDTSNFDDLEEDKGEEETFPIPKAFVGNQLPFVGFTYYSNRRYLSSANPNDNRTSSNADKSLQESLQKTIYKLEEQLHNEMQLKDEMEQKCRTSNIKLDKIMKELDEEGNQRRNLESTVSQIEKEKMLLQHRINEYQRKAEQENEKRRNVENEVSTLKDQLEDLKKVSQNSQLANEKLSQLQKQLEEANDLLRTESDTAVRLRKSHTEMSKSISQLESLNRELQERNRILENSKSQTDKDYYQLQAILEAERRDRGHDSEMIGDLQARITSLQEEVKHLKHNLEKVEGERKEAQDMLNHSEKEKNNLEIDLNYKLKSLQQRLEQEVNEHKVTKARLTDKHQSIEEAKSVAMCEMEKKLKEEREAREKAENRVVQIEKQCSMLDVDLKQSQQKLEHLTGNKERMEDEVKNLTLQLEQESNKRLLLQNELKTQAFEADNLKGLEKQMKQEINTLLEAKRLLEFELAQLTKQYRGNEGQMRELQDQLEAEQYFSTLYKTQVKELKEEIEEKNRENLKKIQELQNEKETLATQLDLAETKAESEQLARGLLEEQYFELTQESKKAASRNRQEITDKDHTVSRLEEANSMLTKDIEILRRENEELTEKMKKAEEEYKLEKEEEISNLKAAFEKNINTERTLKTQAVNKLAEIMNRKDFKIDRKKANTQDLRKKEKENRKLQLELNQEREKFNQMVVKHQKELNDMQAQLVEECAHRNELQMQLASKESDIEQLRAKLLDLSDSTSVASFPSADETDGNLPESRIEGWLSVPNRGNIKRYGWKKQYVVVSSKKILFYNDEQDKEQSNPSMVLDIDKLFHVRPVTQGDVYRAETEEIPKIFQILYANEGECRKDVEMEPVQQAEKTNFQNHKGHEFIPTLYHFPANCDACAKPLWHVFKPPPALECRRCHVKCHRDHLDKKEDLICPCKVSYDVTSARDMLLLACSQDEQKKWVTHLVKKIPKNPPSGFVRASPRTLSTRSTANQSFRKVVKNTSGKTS
Chain of GATA4/NKX2-5 (Q08369 whole entry): as the sequence (Q08369 whole entry) above
Chain of GATA4/NKX2-5 (P42582 whole entry): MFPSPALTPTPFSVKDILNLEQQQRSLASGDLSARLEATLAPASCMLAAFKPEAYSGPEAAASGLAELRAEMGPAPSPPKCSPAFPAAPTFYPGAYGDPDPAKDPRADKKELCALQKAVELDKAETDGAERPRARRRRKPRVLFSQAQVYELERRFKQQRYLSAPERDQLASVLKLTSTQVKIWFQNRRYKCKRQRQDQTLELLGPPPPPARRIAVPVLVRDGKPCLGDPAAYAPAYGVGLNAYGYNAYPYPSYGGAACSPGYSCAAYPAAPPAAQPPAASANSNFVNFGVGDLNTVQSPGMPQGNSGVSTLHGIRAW
Chain of Vascular endothelial growth factor receptor 2 (Homo sapiens) (P35968 whole entry): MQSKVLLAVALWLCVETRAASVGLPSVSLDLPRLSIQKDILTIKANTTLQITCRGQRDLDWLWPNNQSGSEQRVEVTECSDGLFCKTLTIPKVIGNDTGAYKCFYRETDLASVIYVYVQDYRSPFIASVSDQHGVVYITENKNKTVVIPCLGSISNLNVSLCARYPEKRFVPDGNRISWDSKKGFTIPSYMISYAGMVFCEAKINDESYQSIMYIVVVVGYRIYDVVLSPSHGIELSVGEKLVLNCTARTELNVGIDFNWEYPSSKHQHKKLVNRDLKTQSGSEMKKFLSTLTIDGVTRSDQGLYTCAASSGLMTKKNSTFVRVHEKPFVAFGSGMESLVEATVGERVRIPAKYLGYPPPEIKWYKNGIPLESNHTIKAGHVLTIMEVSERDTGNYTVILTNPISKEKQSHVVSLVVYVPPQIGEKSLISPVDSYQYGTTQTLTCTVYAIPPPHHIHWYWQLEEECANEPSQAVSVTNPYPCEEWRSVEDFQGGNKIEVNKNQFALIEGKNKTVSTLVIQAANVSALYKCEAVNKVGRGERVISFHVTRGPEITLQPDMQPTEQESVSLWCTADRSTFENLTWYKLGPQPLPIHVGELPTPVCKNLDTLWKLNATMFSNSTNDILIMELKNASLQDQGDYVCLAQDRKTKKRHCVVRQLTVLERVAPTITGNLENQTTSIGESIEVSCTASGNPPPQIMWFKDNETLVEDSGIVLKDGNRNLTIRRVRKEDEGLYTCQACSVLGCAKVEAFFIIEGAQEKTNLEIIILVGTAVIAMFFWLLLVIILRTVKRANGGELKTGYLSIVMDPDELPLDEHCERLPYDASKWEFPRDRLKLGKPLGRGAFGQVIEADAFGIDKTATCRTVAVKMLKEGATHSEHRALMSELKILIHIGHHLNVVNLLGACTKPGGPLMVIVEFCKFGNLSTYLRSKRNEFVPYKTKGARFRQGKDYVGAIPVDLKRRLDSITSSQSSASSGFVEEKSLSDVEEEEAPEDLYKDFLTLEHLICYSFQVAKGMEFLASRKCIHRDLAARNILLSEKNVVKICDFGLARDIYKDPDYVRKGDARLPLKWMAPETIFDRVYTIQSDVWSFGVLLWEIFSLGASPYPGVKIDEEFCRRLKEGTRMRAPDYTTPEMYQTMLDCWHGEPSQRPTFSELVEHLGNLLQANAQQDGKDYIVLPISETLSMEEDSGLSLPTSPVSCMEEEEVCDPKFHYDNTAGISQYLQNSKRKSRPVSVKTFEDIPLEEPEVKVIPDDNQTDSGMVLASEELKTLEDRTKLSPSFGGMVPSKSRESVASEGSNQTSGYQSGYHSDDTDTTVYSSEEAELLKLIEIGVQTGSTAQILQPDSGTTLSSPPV
Chain of Hydroxycarboxylic acid receptor 2 (Homo sapiens) (Q8TDS4 whole entry): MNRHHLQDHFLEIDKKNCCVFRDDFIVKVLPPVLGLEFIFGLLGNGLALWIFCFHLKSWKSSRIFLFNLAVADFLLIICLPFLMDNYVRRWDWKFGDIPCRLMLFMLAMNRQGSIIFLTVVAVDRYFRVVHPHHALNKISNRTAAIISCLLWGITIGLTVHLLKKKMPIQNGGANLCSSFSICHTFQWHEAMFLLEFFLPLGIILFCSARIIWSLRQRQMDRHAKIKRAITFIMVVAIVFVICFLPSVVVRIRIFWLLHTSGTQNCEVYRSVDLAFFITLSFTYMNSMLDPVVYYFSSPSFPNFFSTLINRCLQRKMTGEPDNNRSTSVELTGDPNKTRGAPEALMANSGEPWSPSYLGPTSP
Chain of Homeobox protein Nkx-2.5 (Mus musculus) (P42582 whole entry): as the sequence (P42582 whole entry) above

For `CCN(CC)c1ccc(NC(=O)c2c(-c3ccccc3)noc2C)cc1`, the outcome in [1], in series [5] and in [19] was inactive. Besides, the Activity result in series [2], in series [6] and in [10] was “Non-Toxic” each time. Further, the inhibition entry in [3], in series [7], in series [8], in [14] and in series [18] was “inactive” in each case. Moreover, the inhibition in series [4] was 58.5%; in series [12], 75%; in series [13], 81%; in series [15], 64%; in series [17], “Dose-dependent effect”; in series [21] it was 59.5%. In series [22], the inhibition is 91.8%. Besides, in [9], the inhibition result was “Active”. In addition, the Stability result in series [11] was “Stable”. The negative logarithm of the IC50 (pIC50) in series [16] was 5.52. In [20], the Drug metabolism entry is listed as “Metabolite_Detected”.

Source of the values: ChEMBL document CHEMBL4028856, “Discovery of Small Molecules Targeting the Synergy of Cardiac Transcription Factors GATA4 and NKX2-5” (J Med Chem, 2017).
